Source: ChEMBL document CHEMBL4118069, “Structure-activity relationship study and optimisation of 2-aminopyrrole-1-benzyl-4,5-diphenyl-1H-pyrrole-3-carbonitrile as a broad spectrum metallo-β-lactamase inhibitor” (Eur J Med Chem, 2017)
Each block holds one compound with its values, some of them ahead of it.

How the values were obtained:
[1] = tested on: Bacteria; experiment: Inhibition of bacterial IMP1 at 10 uM using CENTA as substrate by UV/Vis multi-plate spectrophotometric method relative to control
[2] = molecular target: T1, Metallo-beta-lactamase AIM-1 (Pseudomonas aeruginosa) (UniProt B5DCA0); experiment: Uncompetitive inhibition of Pseudomonas aeruginosa recombinant AIM1 expressed in Escherichia coli BL21(DE3) using cefuroxime as substrate by UV/Vis multi-plate spectrophotometric method
T1 sequence (whole entry): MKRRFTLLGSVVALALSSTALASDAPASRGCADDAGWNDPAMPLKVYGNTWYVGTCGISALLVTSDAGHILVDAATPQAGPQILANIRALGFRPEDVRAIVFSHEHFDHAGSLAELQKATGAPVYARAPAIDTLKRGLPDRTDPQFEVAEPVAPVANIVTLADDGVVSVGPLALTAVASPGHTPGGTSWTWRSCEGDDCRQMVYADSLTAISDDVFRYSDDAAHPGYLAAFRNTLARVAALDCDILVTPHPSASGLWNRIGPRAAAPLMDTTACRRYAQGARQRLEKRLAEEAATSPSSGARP

[3] = molecular target: Metallo-beta-lactamase type 2 (Aeromonas hydrophila) (UniProt P26918); experiment: Inhibition of Aeromonas hydrophila CphA expressed in Escherichia coli BL21(DE3) assessed as potentiation of meropenem-mediated antibacterial activity by measuring meropenem MIC at 30 uM after overnight incubation (reference value: 1 ug/ml)
How it was run: (§1)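 Meropenem MICs (µg/mL) measured for E. coli BL21 cultures expressing IMP-1, CphA or AIM-1. Each strain was tested with no inhibitor (blank) and with the test compound at 30 µM. Change in sensitivity is expressed as the reduction of the meropenem MIC relative to the blank.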

[4] = tested on: Bacteria; experiment: Competitive inhibition of bacterial IMP1 using CENTA as substrate by UV/Vis multi-plate spectrophotometric method
[5] = tested on: Escherichia coli; experiment: Growth inhibition of Escherichia coli BL21(DE3) expressing bacterial IMP1; format: organism-based; conditions: in vivo
[6] = molecular target: T1, Metallo-beta-lactamase AIM-1 (Pseudomonas aeruginosa); experiment: Competitive inhibition of Pseudomonas aeruginosa recombinant AIM1 expressed in Escherichia coli BL21(DE3) using cefuroxime as substrate by UV/Vis multi-plate spectrophotometric method
[7] = tested on: Bacteria; experiment: Inhibition of bacterial IMP1 expressed in Escherichia coli BL21(DE3) assessed as potentiation of meropenem-mediated antibacterial activity by measuring meropenem MIC at 30 uM after overnight incubation (reference value: 1 ug/ml); how it was run: as §1
[8] = tested on: Escherichia coli; experiment: Growth inhibition of Escherichia coli BL21(DE3) expressing Pseudomonas aeruginosa AIM1; format: organism-based; conditions: in vivo
[9] = tested on: Escherichia coli; experiment: Growth inhibition of Escherichia coli BL21(DE3) expressing Aeromonas hydrophila CphA; format: organism-based; conditions: in vivo
[10] = molecular target: T1, Metallo-beta-lactamase AIM-1 (Pseudomonas aeruginosa); experiment: Inhibition of Pseudomonas aeruginosa recombinant AIM1 expressed in Escherichia coli BL21(DE3) assessed as potentiation of meropenem-mediated antibacterial activity by measuring meropenem MIC at 30 uM after overnight incubation (reference value: 2 ug/ml); how it was run: as §1
[11] = molecular target: Metallo-beta-lactamase type 2 (Aeromonas hydrophila) (UniProt P26918); experiment: Competitive inhibition of Aeromonas hydrophila recombinant CphA expressed in Escherichia coli BL21(DE3) using meropenem as substrate by UV/Vis multi-plate spectrophotometric method
[12] = molecular target: Metallo-beta-lactamase type 2 (Aeromonas hydrophila) (UniProt P26918); experiment: Uncompetitive inhibition of Aeromonas hydrophila recombinant CphA expressed in Escherichia coli BL21(DE3) using meropenem as substrate by UV/Vis multi-plate spectrophotometric method
[13] = tested on: Bacteria; experiment: Uncompetitive inhibition of bacterial IMP1 using CENTA as substrate by UV/Vis multi-plate spectrophotometric method
[14] = Drug metabolism assessed as bacterial IMP1-mediated N-(1-Benzyl-3-cyano-4,5-diphenyl-1H-pyrrol-2-yl)benzamide formation by ESI-MS method; format: ADME; conditions: bacteria
[15] = molecular target: Metallo-beta-lactamase type 2 (Aeromonas hydrophila) (UniProt P26918); experiment: Inhibition of Aeromonas hydrophila CphA expressed in Escherichia coli BL21(DE3) assessed as decrease in meropenem MIC at 30 uM after overnight incubation relative to control; how it was run: as §1
[16] = tested on: Bacteria; experiment: Inhibition of bacterial IMP1 expressed in Escherichia coli BL21(DE3) assessed as decrease in meropenem MIC at 30 uM after overnight incubation relative to control; how it was run: as §1
[17] = molecular target: T1, Metallo-beta-lactamase AIM-1 (Pseudomonas aeruginosa); experiment: Inhibition of Pseudomonas aeruginosa AIM1 expressed in Escherichia coli BL21(DE3) assessed as decrease in meropenem MIC at 30 uM after overnight incubation relative to control; how it was run: as §1

Chain of Metallo-beta-lactamase type 2 (Aeromonas hydrophila) (P26918 whole entry): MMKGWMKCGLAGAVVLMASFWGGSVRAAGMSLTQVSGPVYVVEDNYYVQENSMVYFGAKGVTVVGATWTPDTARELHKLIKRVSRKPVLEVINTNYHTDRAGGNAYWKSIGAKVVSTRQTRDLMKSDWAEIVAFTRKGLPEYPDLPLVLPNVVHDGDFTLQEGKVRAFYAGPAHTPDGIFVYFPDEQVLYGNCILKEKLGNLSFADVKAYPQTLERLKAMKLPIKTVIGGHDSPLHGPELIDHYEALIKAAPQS

Compound: N#Cc1c(-c2ccccc2)c(-c2ccccc2)n(-c2ccccc2)c1N
inhibition [1]: 0%

Compound: CCCC(=O)N(C(=O)CCC)c1c(C#N)c(-c2ccccc2)c(-c2ccccc2)n1Cc1ccccc1
inhibition [1]: 17.1%

Compound: N#Cc1c(-c2ccco2)c(-c2ccco2)n(Cc2ccccc2)c1N
inhibition [1]: 23.2%

Compound: N#Cc1c(-c2ccccc2)c(-c2ccccc2)n(Cc2ccccc2)c1NC(=O)c1ccc([N+](=O)[O-])cc1
Kiuc [2]: 47 µM | MIC [3]: 0.75 µg/mL | Kic [4]: 1.24 µM | growth inhibition (GI) [5]: Non-Toxic | inhibition [1]: 36.9% | Kic [6]: 10.9 µM | MIC [7]: 0.25 µg/mL | growth inhibition (GI) [8]: Non-Toxic | growth inhibition (GI) [9]: Non-Toxic | MIC [10]: 0.5 µg/mL

Compound: N#Cc1c(-c2ccccc2)c(-c2ccccc2)n(Cc2ccccc2)c1N
Kiuc [2]: 12.5 µM | MIC [3]: 0.047 µg/mL | Kic [4]: 21 µM | growth inhibition (GI) [5]: Non-Toxic | inhibition [1]: 26% | Kic [6]: 2.2 µM | MIC [7]: 0.5 µg/mL | Kic [11]: 52 µM | growth inhibition (GI) [8]: Non-Toxic | growth inhibition (GI) [9]: Non-Toxic | Kiuc [12]: 5.5 µM | MIC [10]: 0.25 µg/mL

Compound: N#Cc1c(-c2ccccc2)c(-c2ccccc2)n(Cc2ccccc2)c1N(C(=O)c1ccc([N+](=O)[O-])cc1)C(=O)c1ccc([N+](=O)[O-])cc1
inhibition [1]: 20.2%

Compound: CC(=O)Nc1c(C#N)c(-c2ccccc2)c(-c2ccccc2)n1Cc1ccccc1
inhibition [1]: 16.1%

Compound: N#Cc1c(-c2ccccc2)c(-c2ccccc2)n(Cc2ccccc2)c1N(C(=O)c1ccccc1)C(=O)c1ccccc1
Kic [4]: 468 µM | Kiuc [13]: 55 µM | inhibition [1]: 48% | Drug metabolism [14]: Metabolite_Notdetected

Compound: CCCCCCCCCCCCCC(=O)Nc1c(C#N)c(-c2ccccc2)c(-c2ccccc2)n1Cc1ccccc1
inhibition [1]: 8.2%

Compound: N#Cc1c(-c2ccccc2)c(-c2ccccc2)n(CCCCc2ccccc2)c1N
inhibition [1]: 8.7%

Compound: Cc1c(C#N)c(N)n(Cc2ccccc2)c1C
inhibition [1]: 2.3%

Compound: N#Cc1c(-c2ccccc2)c(-c2ccccc2)n(CCCc2ccccc2)c1N
inhibition [1]: 4.1%

Compound: N#Cc1c(-c2ccccc2)c(-c2ccccc2)n(Cc2ccccc2)c1N1C(=O)c2ccccc2C1=O
inhibition [1]: 20.3%

Compound: N#Cc1c(N)[nH]c(-c2ccccc2)c1-c1ccccc1
inhibition [1]: 12%

Compound: N#Cc1c(-c2ccccc2)c(-c2ccccc2)n(Cc2ccccc2)c1NC(=O)c1cccc([N+](=O)[O-])c1
Kic [4]: 23.7 µM | Kiuc [13]: 3.3 µM | inhibition [1]: 48.7%

Compound: NC(=O)c1c(-c2ccccc2)c(-c2ccccc2)n(Cc2ccccc2)c1N
inhibition [1]: 0%

Compound: CC(=O)N(C(C)=O)c1c(C#N)c(-c2ccccc2)c(-c2ccccc2)n1Cc1ccccc1
inhibition [1]: 18.6%

The next lines start with results.

inhibition [1]: 23.3%
Compound: N#Cc1c(-c2ccccc2)c(-c2ccccc2)n(Cc2ccccc2)c1NC(=O)C1CCCCC1

inhibition [1]: 20.1%
Compound: COc1ccc(Cn2c(N)c(C#N)c(-c3ccccc3)c2-c2ccccc2)cc1

inhibition [1]: 13.3%
Compound: Cc1cc(C)cc(C(=O)N(C(=O)c2cc(C)cc(C)c2)c2c(C#N)c(-c3ccccc3)c(-c3ccccc3)n2Cc2ccccc2)c1

MIC [3]: 0.75 µg/mL | Kiuc [13]: 1.52 µM | inhibition [1]: 44.3% | MIC [7]: 0.5 µg/mL | Kic [11]: 872 µM | Kiuc [12]: 161 µM | MIC [10]: 0.75 µg/mL
Compound: N#Cc1c(-c2ccccc2)c(-c2ccccc2)n(Cc2ccccc2)c1NC(=O)c1ccc(C(=O)c2ccccc2)cc1
growth inhibition (GI) [5]: Non-Toxic | growth inhibition (GI) [8]: Non-Toxic | growth inhibition (GI) [9]: Non-Toxic

inhibition [1]: 4.8%
Compound: N#Cc1c(-c2ccccc2)c(-c2ccccc2)n(CCc2ccccc2)c1N

inhibition [1]: 8.7%
Compound: Nc1c(-c2nnn[nH]2)c(-c2ccccc2)c(-c2ccccc2)n1Cc1ccccc1

inhibition [1]: 14.3%
Compound: CCCCCCCCCCCCCC(=O)N(C(=O)CCCCCCCCCCCCC)c1c(C#N)c(-c2ccccc2)c(-c2ccccc2)n1Cc1ccccc1

Kiuc [2]: 13 µM | Kic [4]: 10.7 µM | Kiuc [13]: 4.3 µM | inhibition [1]: 50.9% | fold change (FC) [15]: 40 | Kic [6]: 1.6 µM | fold change (FC) [16]: 20 | Kic [11]: 11 µM | fold change (FC) [17]: 20 | Kiuc [12]: 9 µM
Compound: N#Cc1c(-c2ccccc2)c(-c2ccccc2)n(Cc2ccccc2)c1NC(=O)c1ccccc1
growth inhibition (GI) [5]: Non-Toxic | growth inhibition (GI) [8]: Non-Toxic | growth inhibition (GI) [9]: Non-Toxic

Kic [4]: 20.2 µM | Kiuc [13]: 7.8 µM | inhibition [1]: 32.3%
Compound: Cc1cc(C)cc(C(=O)Nc2c(C#N)c(-c3ccccc3)c(-c3ccccc3)n2Cc2ccccc2)c1

inhibition [1]: 21%
Compound: CCCC(=O)Nc1c(C#N)c(-c2ccccc2)c(-c2ccccc2)n1Cc1ccccc1
